Source: PubChem
The full list was thinned out, with hits kept by preference.
XBP1 UPR activ: adaptive UPR (XBP1) activation; CHO-XBP1 luciferase reporter, IRE1-XBP1 UPR activation, luminescence; percent of tunicamycin response, DMSO as zero; activation, % at 20 µM; 330,000 tested, 0.33% active; AID 463104;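 active = versus positive control, 20 µM dose yields 30% or more activation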
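Assay system: CHO-XBP1 luciferase reporter cells; Schedule: 6 h treatment, 37 °C; Detection: glow luminescence from Steady-Glo reagent; Benchmarks: high control tunicamycin 10 µg/mL final, low control DMSO vehicle only.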
CHOP inh: CHOP inhibition in unfolded protein response | CHO-K1 CHOP-promoter luciferase, tunicamycin-induced, 15-18 h | inhibition, % at 10 µM | 220,000 tested, 3.8% active;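 active = compounds that reduced the stress-induced luciferase reporter signal by more than about 70% of percent inhibition, limit read from the data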
Jurkat NFkB inh: lowers PMA/ionomycin-induced NF-kB signal in Jurkat cells. 330,000 tested, 0.53% active. inhibition, % at 4 µM. PMA/ionomycin-induced NF-kB luciferase reporter, luminescence; in the data active = inhibition above about 50%
CHOP UPR activ: apoptotic UPR (CHOP) activation; 330,000 tested, 0.34% active; CHO-CHOP luciferase reporter, luminescence; percent of tunicamycin response over DMSO baseline; AID 449763; activation, % at 10 µM;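 active = at 10 µM dose, activation of 40% or more, normalized to positive control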
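Dosing – one dose, 10 µM in 0.5% DMSO · System – CHO-CHOP cells, stable luciferase reporter of PERK-eIF2a-CHOP signalling · Input – 500 cells/well · Control set – tunicamycin 10 µg/mL final as positive, DMSO-only wells as negative · Timing – 6 h compound treatment, 37 °C · Measure – % activation vs tunicamycin · Technique – luminescence read with Steady-Glo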
697 NFkB inh: inhibitors of the PMA/ionomycin-induced NF-kB reporter in 697 B cells | 697 B-cell NF-kB luciferase reporter, 16 h | inhibition, % at 4 µM | 330,000 tested, 0.33% active | AID 435022; in the data active = inhibition above about 35%
697 NFkB conf: lowers PMA/ionomycin-induced NF-kB signal in 697 B cells. AID 449746. inhibition, % at 4 µM. 2,000 tested, 35% active. shares compounds with 697 NFkB inh. 697 B-cell NF-kB luciferase, 16 h; in the data active = inhibition mostly above about 28%, no sharp cut-off; inactive = mostly below about 22%
Each line names hits and unclear results; the compound was inactive in the other large screens (follow-up assays come after a bar, where shown).

COc1cc(NC(=O)c2cnc(N)s2)cc(C(=O)Nc2cccc(C(F)(F)F)c2)c1	none
CC(=O)Nc1cc(C(=O)N2CCCC2)ccc1Sc1ccc(Cl)cc1	none
O=C(Nc1ccc(N2CCCC2)cc1)c1cccc(F)c1	none (no result: CHOP inh) | 697 NFkB conf inactive
CCOC(=O)c1c(NC(=O)c2c(-c3ccccc3)noc2C)sc(C)c1-c1ccccc1	none | 697 NFkB conf inactive
O=C1C(c2ccnc3ccccc23)=C(O)c2ccccc21	none | 697 NFkB conf inactive
Cc1ccc(-c2nnc(-c3ccccc3Br)o2)cc1	none (no result: CHOP inh) | 697 NFkB conf inactive
COc1cccc(CNC(=O)c2cc3oc4ccccc4c3n2C)c1OC	none (no result: CHOP inh) | 697 NFkB conf inactive
COc1ccc(NC(=O)Cc2ccccc2)cn1	none
CC1Cc2cc(S(=O)(=O)N3CCC(C(=O)N(C)Cc4ccco4)CC3)ccc2N1C(=O)C1CCC1 (centres undefined)	none (no result: CHOP inh)
CN(C)S(=O)(=O)N1CCN(CC(O)COc2ccc3cc(Br)ccc3c2)CC1 (centres undefined)	none
O=C(CCCN1C(=O)/C(=C/c2ccccc2Cl)SC1=S)NNC(=O)c1ccccc1Cl	CHOP inh 95, 697 NFkB inh 69 | 697 NFkB conf 65
COc1ccc(-c2[nH]c(-c3ccc(C)cc3)nc2SCC(=O)Nc2nccs2)cc1	none
COc1cc(C(=O)NCCC(C)C)ccc1OCc1ccc(Cl)cc1Cl	none
O=C(c1ccco1)N1CCN(c2ncnc3c2[nH]c2ccccc23)CC1	697 NFkB inh 36.3 | 697 NFkB conf inactive
COc1ccc(-c2ccc(C)cc2)cc1[C@H]1[C@H]2C=CC[C@@H](C)[C@@H]2C(=O)N1Cc1ccccc1	697 NFkB inh 41 | 697 NFkB conf 49
Cc1cc(NC(=O)CCC(=O)N(CC(=O)NC2CCCC2)c2ccc(F)c(Cl)c2)no1	none (no result: CHOP inh)
Cc1ccc(C2(c3ccccc3)NC(=O)N(CC(=O)NC3(C#N)CCCC3)C2=O)cc1C (centres undefined)	none (no result: CHOP inh)
Cc1ccc(/C=C/c2nc3ccccc3c(=O)[nH]2)cc1	CHOP inh 88 | 697 NFkB conf inactive
CCOc1ccc(S(=O)(=O)NCc2ccncc2)cc1NC(=O)c1ccccc1	697 NFkB inh 45.5 (no result: CHOP inh) | 697 NFkB conf 84.4
CC(C)CCN1CCC(n2nccc2NC(=O)c2ccc3c(c2)OCO3)CC1	none (no result: CHOP inh)
O=C(OCC1OC2C(Oc3nc(=O)ccn32)C1O)c1ccccc1 (centres undefined)	none
NC(=O)CCCn1c(C(=O)c2cc(Cl)c(N)c(Cl)c2)c2ccc([N+](=O)[O-])cc2[n+]1[O-]	none (no result: CHOP inh) | 697 NFkB conf inactive
Cc1cc(/C=N/NC(N)=S)c(O)c(/C=N/NC(N)=S)c1	none
CN(C)/C=C1\C(=O)ON=C1c1ccccc1	none
COc1ccc(NS(=O)(=O)c2ccc(-c3coc(C)n3)cc2)cc1OC	697 NFkB inh 41 (no result: CHOP inh) | 697 NFkB conf 59
O=C(NC1=NCCS1)c1cc(Cl)ccc1Cl	none (no result: CHOP inh)
O=C(O)CCc1ccccc1OC(=O)c1ccccc1	none
Cc1ccc2nc(NC(=S)NC(=O)c3ccco3)sc2c1	none (no result: XBP1 UPR activ, Jurkat NFkB inh, CHOP UPR activ, 697 NFkB inh)
COc1ccccc1-n1c(SCC(=O)OC(C)C)nc2cccnc21	none
Cc1c(NC(=O)CSc2nnc3c4ccccc4n(CCc4ccccc4)c3n2)c(=O)n(-c2ccccc2)n1C	none | 697 NFkB conf inactive
CCOC(=O)c1cc(CC)sc1N1C(=O)CC(Sc2ncccc2C(=O)O)C1=O (centres undefined)	697 NFkB inh 46.3 | 697 NFkB conf inactive
COc1ccc(OC)c(N(CC(=O)Nc2ccccc2F)S(=O)(=O)c2ccccc2)c1	none (no result: CHOP inh)
COC(=O)c1cc(Br)ccc1NC(=O)CSCc1c(C)noc1C	none (no result: CHOP inh)
COc1ccc(-c2nn(C)c3sc(C(=O)N4CCOCC4)cc23)cc1OC	697 NFkB inh 37 | 697 NFkB conf inactive
CCCC[n+]1ccn(-c2nc3ccccc3nc2[N-]S(=O)(=O)c2ccc(Br)cc2)c1	697 NFkB inh 37 | 697 NFkB conf inactive
CC(C)c1ccc(/C=C2\SC(=S)N(CCC(=O)NCCCn3ccnc3)C2=O)cc1	697 NFkB inh 38 (no result: CHOP inh) | 697 NFkB conf 38
CC1=CC(C)(C)Nc2ccc(C)cc21	none
Cc1cc(C(=O)Cn2nnc3ccccc3c2=O)c(C)n1Cc1cccs1	none | 697 NFkB conf inactive
COc1ccc(-c2csc(NC(=O)CN3C(=O)C4CC=CCC4C3=O)n2)cc1OC (centres undefined)	none (no result: CHOP inh)
C(=N\Nc1nc2ccccc2[nH]1)/c1cccc2nccnc12	CHOP inh 71 | 697 NFkB conf inactive
COc1ccc(C(=O)c2coc3ccc(OC(C)=O)cc23)cc1	none (no result: CHOP inh) | 697 NFkB conf inactive
Cc1nc2cc(-c3ccc(Cl)cc3)nn2c(C)c1CCC(=O)NCc1ccco1	CHOP inh 73.8, 697 NFkB inh 43.4 | 697 NFkB conf 31.3
CC1(C(=O)OCc2cc(=O)n3cc(Br)ccc3n2)CC1(Cl)Cl (centres undefined)	none
Cc1cc2sc(NC(=O)c3ccco3)nc2cc1Cl	none (no result: CHOP inh) | 697 NFkB conf inactive
Cc1cc(C)c(NC(=O)CN2C(=O)NC3(CCCc4ccccc43)C2=O)c(Cl)c1 (centres undefined)	none (no result: CHOP inh)
COc1cc(-c2nc(C(=O)NCC3CCCO3)cc3c2[nH]c2ccccc23)cc(OC)c1OC (centres undefined)	697 NFkB inh 36 (no result: CHOP inh) | 697 NFkB conf 40
O=C(N/N=C(\CC(=O)c1cccs1)C(F)(F)F)c1ccncc1	none | 697 NFkB conf inactive
C/C(N)=C(/C#N)C(=O)COC(=O)CC1CCCC1	none (no result: CHOP inh)
O=C1NC(=Nc2ccc(O)cc2)S/C1=C/c1ccco1	none
COc1ccc(NC(=O)COC(=O)CCC2CCCCC2)cc1	none (no result: CHOP inh)
Clc1ccc(OCc2cc(-c3ccccc3)no2)c(Cl)c1	none | 697 NFkB conf inactive
CN(C(=O)COC(=O)Cn1cnc2ccccc21)C1CCCCC1	none (no result: CHOP inh)
Nc1cc(Cl)ccc1C(=O)OCC(=O)NC1CCCCCCC1	none (no result: CHOP inh)
COC(=O)c1cc(C(=O)c2ccc(Cl)cc2)n2c(=O)/c(=C\N(C)C)sc12	697 NFkB inh 41 | 697 NFkB conf inactive
Cc1nc2ccccc2c(=O)n1/N=C1\C(=O)N(C)c2ccccc21	697 NFkB inh 58 | 697 NFkB conf inactive
CN(CC(=O)Nc1c(Cl)cccc1Cl)C(=O)CNC(=O)c1ccc2ccccc2c1	none (no result: CHOP inh)
Cc1cc(NC(=O)c2cc(-c3ccco3)on2)no1	697 NFkB inh 37 | 697 NFkB conf inactive
Cc1ccc(-c2cc3nc(C)cc(NCc4ccco4)n3n2)cc1	none | 697 NFkB conf inactive
N/C(=N\OC(=O)c1ccc(Cl)cc1)c1[nH]ncc1Br	none | 697 NFkB conf inactive
O=C(/C=C\Nc1ccccn1)c1ccc(Cl)cc1	none | 697 NFkB conf inactive
